Calls of active or inactive are those of the source. No cut-off for these calls is given here.
Columns and labels:
[1] = Selectivity index, ratio of CC50 for mouse J774A1 cells to IC50 for axenic amastigote forms of Leishmania amazonensis; assay type: toxicity; conditions: read-out: Ratio CC50/IC50
Summary of the method: (§1)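 Selectivity index calculated as CC50 in J774-A1 macrophages (48 h MTT) divided by IC50 for L. amazonensis promastigotes or axenic amastigotes (72 h XTT/PMS).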

[2] = Selectivity index, ratio of CC50 for mouse J774A1 cells to IC50 for promastigote forms of Leishmania amazonensis; assay type: toxicity; conditions: read-out: Ratio CC50/IC50; summary of the method: as §1
[3] = Cytotoxicity against mouse J774A1 cells assessed as reduction in cell viability after 48 hrs by MTT assay; assay type: cell-based, J774.A1
Summary of the method: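 J774-A1 macrophages in RPMI 1640 with 10% FBS, plated and left 24 h at 37 °C, 5% CO2. Supernatant then replaced by increasing compound concentrations for 48 h. After a PBS wash, MTT (2 mg/mL) was added for 4 h at 25 °C in the dark, formazan dissolved in DMSO, absorbance read at 570 nm. CC50 by regression versus negative control; at least three experiments.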

Leishmania amazonensis [4] = test: Antileishmanial activity against promastigote forms of Leishmania amazonensis after 72 hrs by XTT/PMS dye based spectrophotometric analysis; assay type: functional, organism-based
Summary of the method: (§2)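 Log-phase parasites (promastigotes 48 h, axenic amastigotes 72 h) plated at the printed density with increasing compound concentrations; 72 h at 25 °C (promastigotes) or 32 °C (axenic amastigotes). XTT/PMS (0.5 and 0.3 mg/mL) added in the dark, absorbance at 450 nm after 4 h; IC50 versus negative control by regression. Mean ± SD of at least three independent experiments.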

Leishmania amazonensis [5] = test: Antileishmanial activity against axenic amastigote forms of Leishmania amazonensis after 72 hrs by XTT/PMS dye based spectrophotometric analysis; assay type: functional, organism-based; summary of the method: as §2
Leishmania amazonensis [6] = test: Antileishmanial activity against promastigote forms of Leishmania amazonensis MHOM/BR/75/Josefa after 72 hrs by haemocytometry; assay type: functional, organism-based
Leishmania amazonensis [7] = test: Antileishmanial activity against axenic amastigote forms of Leishmania amazonensis MHOM/BR/75/Josefa after 72 hrs by haemocytometry; assay type: functional, organism-based
[8] = Selectivity index, ratio of CC50 for mouse J774.G8 cells to IC50 for promastigote forms of Leishmania amazonensis MHOM/BR/75/Josefa; assay type: toxicity; conditions: read-out: Ratio CC50/IC50
Leishmania amazonensis [9] = test: Induction of ultrastructural alteration in promastigote forms of Leishmania amazonensis assessed as ultrastructural alteration in mitochondrial membrane at 6.2 uM after 24 hrs by transmission electron microscopic analysis; assay type: functional, organism-based
Summary of the method: (§3)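 Promastigotes (1 x 10^6/mL) exposed to 6.2 μM for 24, 48 or 72 h at 25 °C alongside untreated controls. Fixed in 2.5% glutaraldehyde in 0.1 M cacodylate buffer. For TEM, post-fixed 1 h in 1% OsO4 with 0.8% potassium ferrocyanide in cacodylate buffer. For SEM, samples were gold-coated before viewing.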

Leishmania amazonensis [10] = test: Induction of ROS generation in promastigote forms of Leishmania amazonensis at IC50 to IC90 uM after 24 hrs in presence of NAC by H2DCFDA staining based spectrofluorometric analysis; assay type: functional, organism-based
Leishmania amazonensis [11] = test: Induction of ultrastructural alteration in promastigote forms of Leishmania amazonensis assessed as formation of storage-lipid bodies at 6.2 uM after 48 hrs by transmission electron microscopic analysis; assay type: functional, organism-based; summary of the method: as §3
Leishmania amazonensis [12] = test: Induction of morphological alteration in promastigote forms of Leishmania amazonensis assessed as reduction in cell volume at 6.2 uM after 24 to 72 hrs by scanning electron microscopic analysis; assay type: functional, organism-based; summary of the method: as §3
Leishmania amazonensis [13] = test: Induction of lipid body storage in promastigote forms of Leishmania amazonensis at IC50 after 24 hrs by nile red staining based fluorescence assay relative to control; assay type: functional
Leishmania amazonensis [14] = test: Induction of ultrastructural alteration in promastigote forms of Leishmania amazonensis assessed as formation of mitochondrial swelling at 6.2 uM after 48 hrs by transmission electron microscopic analysis; assay type: functional, organism-based; summary of the method: as §3
Leishmania amazonensis [15] = test: Induction of ROS generation in promastigote forms of Leishmania amazonensis at IC90 after 24 hrs by H2DCFDA staining based spectrofluorometric analysis relative to control; assay type: functional
Leishmania amazonensis [16] = test: Induction of ultrastructural alteration in promastigote forms of Leishmania amazonensis assessed as alteration in plasma membrane at 6.2 uM after 48 hrs by transmission electron microscopic analysis; assay type: functional, organism-based; summary of the method: as §3
Leishmania amazonensis [17] = test: Induction of ROS generation in promastigote forms of Leishmania amazonensis at IC50 after 24 hrs by H2DCFDA staining based spectrofluorometric analysis relative to control; assay type: functional
Leishmania amazonensis [18] = test: Induction of ultrastructural alteration in promastigote forms of Leishmania amazonensis assessed as alteration in flagellar pocket with vacuoles at 6.2 uM after 72 hrs by transmission electron microscopic analysis; assay type: functional, organism-based; summary of the method: as §3
Leishmania amazonensis [19] = test: Induction of ultrastructural alteration in promastigote forms of Leishmania amazonensis assessed as formation of mitochondrial swelling at 6.2 uM after 72 hrs by transmission electron microscopic analysis; assay type: functional, organism-based; summary of the method: as §3
Leishmania amazonensis [20] = test: Induction of ultrastructural alteration in promastigote forms of Leishmania amazonensis assessed as ultrastructural alteration in plasma membrane at 6.2 uM after 24 hrs by transmission electron microscopic analysis; assay type: functional, organism-based; summary of the method: as §3
Leishmania amazonensis [21] = test: Induction of morphological alteration in promastigote forms of Leishmania amazonensis assessed as cell rounding at 6.2 uM after 24 to 72 hrs by scanning electron microscopic analysis; assay type: functional, organism-based; summary of the method: as §3
Leishmania amazonensis [22] = test: Induction of lipid body storage in promastigote forms of Leishmania amazonensis at IC90 after 24 hrs by nile red staining based fluorescence assay relative to control; assay type: functional

SMILES	selectivity ratio [2]	CC50 at 48 h [3] [µM]	IC50 (Leishmania amazonensis [4]) [µM]	other results
CCCCCCCCCCCCCCCCOP(=O)([O-])OCC[N+](C)(C)C [MILTEFOSINE]	2.2	40.5	18.5	selectivity ratio [1]: 16.9; IC50 (Leishmania amazonensis [5]): 2.4 µM
CC(C)Nc1nc(NNC(=O)c2cc3c([nH]c4ccccc43)c(-c3ccccc3Cl)n2)nc(NC(C)C)n1	–	–	> 100	–
CC(C)Nc1nc(NCCNC(=O)c2cc3c([nH]c4ccccc43)c(-c3cccc([N+](=O)[O-])c3)n2)nc(NC(C)C)n1	1.9	86.3	44.6	–
O=C(NCCNc1nc(N2CCOCC2)nc(N2CCOCC2)n1)c1cc2c([nH]c3ccccc32)c(-c2ccccc2)n1	–	–	> 100	–
O=C(NNc1nc(Cl)nc(Cl)n1)c1cc2c([nH]c3ccccc32)c(-c2ccccc2Cl)n1	0.6	22	34.1	–
COc1ccc(-c2nc(C(=O)NNc3nc(Cl)nc(Cl)n3)cc3c2[nH]c2ccccc23)cc1	–	–	> 100	–
O=C(NCCNc1nc(NC2CCCCC2)nc(NC2CCCCC2)n1)c1cc2c([nH]c3ccccc32)c(-c2ccccc2)n1	–	–	> 100	–
O=C(NCCNc1nc(Cl)nc(Cl)n1)c1cc2c([nH]c3ccccc32)c(-c2ccccc2)n1	4.4	135	30.9	selectivity ratio [1]: 70.8; IC50 (Leishmania amazonensis [5]): 1.9 µM
O=C(NCCNc1nc(NCc2ccccc2)nc(NCc2ccccc2)n1)c1cc2c([nH]c3ccccc32)c(-c2ccccc2)n1	–	–	> 100	–
COc1ccc(-c2nc(C(=O)NCCNc3nc(Cl)nc(Cl)n3)cc3c2[nH]c2ccccc23)cc1	3	201	67.5	selectivity ratio [1]: 201; IC50 (Leishmania amazonensis [5]): 1 µM
CN1CCN(c2nc(NCCNC(=O)c3cc4c([nH]c5ccccc54)c(-c4ccccc4)n3)nc(N3CCN(C)CC3)n2)CC1	–	–	> 100	–
O=C(NNc1nc(Cl)nc(Cl)n1)c1cc2c([nH]c3ccccc32)c(-c2ccc(F)cc2)n1	–	–	> 100	–
O=C(NCCNc1nc(Cl)nc(Cl)n1)c1cc2c([nH]c3ccccc32)c(-c2cccc([N+](=O)[O-])c2)n1	16.3	83.1	5.1	selectivity ratio [1]: 75.5; IC50 (Leishmania amazonensis [5]): 1.1 µM
NNc1nc(NN)nc(NCCNC(=O)c2cc3c([nH]c4ccccc43)c(-c3ccccc3)n2)n1	–	–	> 100	–
CC(C)Nc1nc(NCCNC(=O)c2cc3c([nH]c4ccccc43)c(-c3ccc(F)cc3)n2)nc(NC(C)C)n1	–	–	> 100	–
O=C(NNc1nc(Cl)nc(Cl)n1)c1cc2c([nH]c3ccccc32)c(-c2ccccc2)n1	2.2	94.5	43.3	selectivity ratio [1]: 85.9; IC50 (Leishmania amazonensis [5]): 1.1 µM
O=C(NCCNc1nc(Cl)nc(Cl)n1)c1cc2c([nH]c3ccccc32)c(-c2ccccc2Cl)n1	3.8	28.5	7.6	–
O=C(NCCNc1nc(Cl)nc(Cl)n1)c1cc2c([nH]c3ccccc32)c(-c2ccc(F)cc2)n1	–	–	> 100	–
COc1ccc(-c2nc(C(=O)NCc3ccccc3)cc3c2[nH]c2ccccc23)cc1	–	–	–	IC50 (Leishmania amazonensis [6]): 2.6 µM; IC50 (Leishmania amazonensis [7]): 1 µM
O=C(NCCCCCCNc1nc(Cl)nc(Cl)n1)c1cc2c([nH]c3ccccc32)c(-c2ccccc2)n1	–	–	> 100	–
COc1ccc(-c2nc(C(=O)NNc3nc(NC(C)C)nc(NC(C)C)n3)cc3c2[nH]c2ccccc23)cc1	–	–	> 100	–
CC(C)Nc1nc(NNC(=O)c2cc3c([nH]c4ccccc43)c(-c3ccc(F)cc3)n2)nc(NC(C)C)n1	1.2	50	43.4	–
CCCCNC(=O)c1cc2c([nH]c3ccccc32)c(-c2ccc(OC)cc2)n1	–	–	–	IC50 (Leishmania amazonensis [6]): 0.25 µM; selectivity ratio [8]: 2080
CC(C)Nc1nc(NCCNC(=O)c2cc3c([nH]c4ccccc43)c(-c3ccccc3)n2)nc(NC(C)C)n1	13.1	98.1	7.5	selectivity ratio [1]: 2.8; IC50 (Leishmania amazonensis [5]): 35 µM
COc1ccc(-c2nc(C(=O)NCCNc3nc(NC(C)C)nc(NC(C)C)n3)cc3c2[nH]c2ccccc23)cc1	23.5	146	6.2	Activity (Leishmania amazonensis [9]): Active; Activity (Leishmania amazonensis [10]): Active; selectivity ratio [1]: 121; Activity (Leishmania amazonensis [11]): Active; Activity (Leishmania amazonensis [12]): Active; Activity (Leishmania amazonensis [13]): 9%; Activity (Leishmania amazonensis [14]): Active; Activity (Leishmania amazonensis [15]): 184.8%; Activity (Leishmania amazonensis [16]): Active; Activity (Leishmania amazonensis [17]): 81.9%; Activity (Leishmania amazonensis [18]): Active; Activity (Leishmania amazonensis [19]): Active; Activity (Leishmania amazonensis [20]): Active; IC50 (Leishmania amazonensis [5]): 1.2 µM; Activity (Leishmania amazonensis [21]): Active; Activity (Leishmania amazonensis [22]): 428.6%
CC(C)Nc1nc(NCCNC(=O)c2cc3c([nH]c4ccccc43)c(-c3ccccc3Cl)n2)nc(NC(C)C)n1	–	–	> 100	–
CC(C)Nc1nc(NNC(=O)c2cc3c([nH]c4ccccc43)c(-c3ccccc3)n2)nc(NC(C)C)n1	2.6	103	39.7	selectivity ratio [1]: 3.16; IC50 (Leishmania amazonensis [5]): 32.5 µM

Source: ChEMBL document CHEMBL4229352, “Synthesis, antileishmanial activity and mechanism of action studies of novel β-carboline-1,3,5-triazine hybrids” (Eur J Med Chem, 2018)
